# In ChEMBL document CHEMBL1155944 (J Med Chem, 2008):
# Legend:
# [1] = molecular target: T1, Gamma-aminobutyric acid receptor subunit alpha-1 (Rattus norvegicus, UniProt P62813+P63138); assay: Agonist activity at rat wild type GABAA alpha-1-beta-2 receptor expressed in Xenopus laevis oocytes at -60 mV by Two-Electrode voltage clamp method; type: functional, cell-based, Oocyte
# [2] = Agonist activity at rat GABAA alpha-1F64C-beta-2 receptor mutant expressed in Xenopus laevis oocytes at -60 mV by Two-Electrode voltage clamp method; type: functional, cell-based; conditions: Oocyte
# [3] = Agonist activity at rat GABAA alpha-1S68C-beta-2 receptor mutant expressed in Xenopus laevis oocytes at -60 mV by Two-Electrode voltage clamp method; type: functional, cell-based; conditions: Oocyte
# [4] = molecular target: Gamma-aminobutyric acid receptor subunit alpha-1 (Rattus norvegicus) (UniProt P62813); assay: Agonist activity at rat wild type GABAA alpha-1-beta-2 receptor expressed in Xenopus laevis oocytes at -60 mV at 30 mM by Two-Electrode voltage clamp method; type: functional, cell-based; conditions: Oocyte
# In short: (§1)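 Rat α1β2 receptors (wt or cysteine mutant) expressed in Xenopus oocytes. Two-electrode voltage clamp at −60 mV, room temperature, Ca2+-free frog Ringer, pH 7.5. Increasing test concentrations applied alone. Currents normalized to the maximal GABA-induced current. Some dose-response curves had only two trials.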
# [5] = Agonist activity at rat GABAA alpha-1F64C-beta-2 receptor mutant expressed in Xenopus laevis oocytes at -60 mV at 30 mM by Two-Electrode voltage clamp method; type: functional, Oocyte; in short: as §1
# [6] = Agonist activity at rat GABAA alpha-1S68C-beta-2 receptor mutant expressed in Xenopus laevis oocytes at -60 mV at 30 mM by Two-Electrode voltage clamp method; type: functional, Oocyte; in short: as §1
# [7] = molecular target: T1, Gamma-aminobutyric acid receptor subunit alpha-1; assay: Agonist activity at rat wild type GABAA alpha-1-beta-2 receptor expressed in Xenopus laevis oocytes as inhibition of GABA-induced current at -60 mV by Two-Electrode voltage clamp method in presence of picrotoxinin; type: functional, cell-based, Oocyte
# [8] = Agonist activity at rat GABAA alpha-1F64C-beta-2 receptor mutant expressed in Xenopus laevis oocytes assessed as inhibition of GABA-induced current at -60 mV by Two-Electrode voltage clamp method in presence of picrotoxinin; type: functional, cell-based; conditions: Oocyte
# [9] = Agonist activity at rat GABAA alpha-1S68C-beta-2 receptor mutant expressed in Xenopus laevis oocytes as inhibition of GABA-induced current at -60 mV by Two-Electrode voltage clamp method in presence of picrotoxinin; type: functional, cell-based; conditions: Oocyte
# [10] = molecular target: Gamma-aminobutyric acid receptor subunit alpha-1 (Rattus norvegicus) (UniProt P62813); assay: Agonist activity at rat wild type GABAA alpha-1-beta-2 receptor expressed in Xenopus laevis oocytes as inhibition of GABA-induced current at -60 mV at 1 mM by Two-Electrode voltage clamp method; type: functional, cell-based; design: scale not given: the % may be the effect or the level left; conditions: Oocyte
# In short: (§2)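 Xenopus oocytes injected with rat α1 (wt or cysteine mutant) plus β2 mRNA, kept 2–10 days at 17 °C. Two-electrode voltage clamp at −60 mV, room temperature, Ca2+-free frog Ringer, pH 7.5.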
# [11] = Agonist activity at rat GABAA alpha-1F64C-beta-2 receptor mutant expressed in Xenopus laevis oocytes assessed as inhibition of GABA-induced current at -60 mV at 1 mM by Two-Electrode voltage clamp method; type: functional, Oocyte; design: scale not given: the % may be the effect or the level left; in short: as §2
# [12] = Agonist activity at rat GABAA alpha-1S68C-beta-2 receptor mutant expressed in Xenopus laevis oocytes as inhibition of GABA-induced current at -60 mV at 1 mM by Two-Electrode voltage clamp method; type: functional, Oocyte; design: scale not given: the % may be the effect or the level left; in short: as §2
# [13] = molecular target: Gamma-aminobutyric acid receptor subunit alpha-1 (Rattus norvegicus) (UniProt P62813); assay: Agonist activity at rat wild type GABAA alpha-1-beta-2 receptor expressed in Xenopus laevis oocytes assessed as inhibition of drug-induced current at -60 mV at 10 mM in presence of 100 uM picrotoxinin by Two-Electrode voltage clamp method; type: functional, cell-based; design: scale not given: the % may be the effect or the level left; conditions: Oocyte
# In short: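 Oocytes expressing rat α1β2, two-electrode voltage clamp at −60 mV. Several 10 mM test pulses applied, then washout. 100 μM picrotoxinin applied, immediately followed by co-application of 10 mM drug plus 100 μM picrotoxinin, and the current recorded.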
# [14] = Agonist activity at rat GABAA alpha-1F64C-beta-2 receptor mutant expressed in Xenopus laevis oocytes assessed as reduction of GABA-induced current at -60 mV at 10 mM by Two-Electrode voltage clamp method in presence of 10 uM 2-sulfonatoethyl methanethiosulfonate; type: functional, Oocyte; design: scale not given: the % may be the effect or the level left
# [15] = Agonist activity at rat GABAA alpha-1S68C-beta-2 receptor mutant expressed in Xenopus laevis oocytes assessed as reduction of GABA-induced current at -60 mV at 10 mM by Two-Electrode voltage clamp method in presence of 450 uM 2-sulfonatoethyl methanethiosulfonate; type: functional, Oocyte; design: scale not given: the % may be the effect or the level left
# [16] = Agonist activity at rat GABAA alpha-1R66C-beta-2 receptor mutant expressed in Xenopus laevis oocytes assessed as inhibition of GABA-induced current at -60 mV at 10 mM in presence of 2 mM 2-sulfonatoethyl methanethiosulfonate by Two-Electrode voltage clamp method; type: functional, Oocyte; design: scale not given: the % may be the effect or the level left
# [17] = Agonist activity at rat GABAA alpha-1R66C-beta-2 receptor mutant expressed in Xenopus laevis oocytes assessed as reduction of GABA-induced current at -60 mV at 30 mM by Two-Electrode voltage clamp method in presence of 5.5 mM GABA; type: functional, Oocyte; design: scale not given: the % may be the effect or the level left
# In short: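 α1R66Cβ2 oocytes, two-electrode voltage clamp at −60 mV. […] Then 10 mM MTSES (12 s) and 10 mM DTT (20 s) were applied. Reaction rate fitted monoexponentially against cumulative application time.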
# [18] = molecular target: Gamma-aminobutyric acid receptor subunit alpha-6 (Rattus norvegicus) (UniProt P30191); assay: Displacement of [3H]Muscimol from GABAAalpha6 receptor in Sprague-Dawley rat brain cerebellum membrane at 1 mM; type: tissue-based
# In short: (§3)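 Well-washed membranes from adult male Sprague-Dawley rat cortex or cerebellum (50–200 μg protein). Incubated 60 min on ice in 50 mM Tris/citrate, pH 7.3, with 6 nM [3H]muscimol and test compound. […] Filtered and counted by scintillation. IC50 and pseudo-Hill coefficient obtained by nonlinear regression.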
# [19] = species: Rattus norvegicus; assay: Displacement of [3H]Muscimol from GABAA alpha-1-alpha-5 receptor in Sprague-Dawley rat brain cortex membrane at 100 uM; in short: as §3
# [20] = species: Rattus norvegicus; assay: Displacement of [3H]Muscimol from GABAA alpha-1-alpha-5 receptor in Sprague-Dawley rat brain cortex membrane at 1 mM; in short: as §3
# [21] = molecular target: Gamma-aminobutyric acid receptor subunit alpha-6 (Rattus norvegicus) (UniProt P30191); assay: Displacement of [3H]Muscimol from GABAAalpha6 receptor in Sprague-Dawley rat brain cerebellum membrane at 100 uM; type: tissue-based; in short: as §3
# [22] = species: Rattus norvegicus; assay: (§4) Displacement of [3H]Muscimol from GABAA alpha-1-alpha-5 receptor in Sprague-Dawley rat brain cortex membrane; in short: as §3
# [23] = molecular target: Gamma-aminobutyric acid receptor subunit alpha-6 (Rattus norvegicus) (UniProt P30191); assay: (§5) Displacement of [3H]Muscimol from GABAAalpha6 receptor in Sprague-Dawley rat brain cerebellum membrane; type: tissue-based; in short: as §3
# [24] = molecular target: Gamma-aminobutyric acid receptor subunit alpha-6 (Rattus norvegicus, UniProt P30191); assay: as §5; type: tissue-based; in short: as §3
# [25] = molecular target: GABA A receptor alpha-5/beta-3/gamma-2 (Rattus norvegicus) (UniProt P18508+P19969+P63079); assay: Intrinsic activity at recombinant rat GABAA alpha-5-beta-3-gamma-2 receptor expressed in HEK293 cells assessed as induction of current at 1 mM by whole-cell patch-clamp technique relative to GABA; type: cell-based
# In short: (§6)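 Rat αiβ3γ2S receptors transiently expressed in HEK293 cells, with EGFP marking transfected cells, recorded 2 days after transfection. Whole-cell patch clamp in HEPES saline, pH 7.35. Drug applied alone at 1, 10, 100 and 1000 μM. […] Data from at least four cells.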
# [26] = molecular target: T2, GABA A receptor alpha-2/beta-2/gamma-2 (Rattus norvegicus) (UniProt P18508+P23576+P63138); assay: Intrinsic activity at recombinant rat GABAA alpha-2-beta-3-gamma-2 receptor expressed in HEK293 cells assessed as induction of current at 1 mM by whole-cell patch-clamp technique relative to GABA; type: cell-based; in short: as §6
# [27] = molecular target: Gamma-aminobutyric acid receptor subunit alpha-3 (Rattus norvegicus) (UniProt P20236); assay: Intrinsic activity at recombinant rat GABAA alpha-3-beta-3-gamma-2 receptor expressed in HEK293 cells assessed as induction of current at 1 mM by whole-cell patch-clamp technique relative to GABA; type: cell-based; in short: as §6
# [28] = molecular target: T2, GABA A receptor alpha-2/beta-2/gamma-2 (Rattus norvegicus); assay: Antagonist activity at recombinant rat GABAA alpha-2-beta-3-gamma-2 receptor expressed in HEK293 cells assessed as inhibition of GABA-induced current at 1 uM by whole-cell patch-clamp technique; type: functional, cell-based; design: scale not given: the % may be the effect or the level left
# In short: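 HEK293 cells transiently transfected by calcium phosphate with rat αi, β3, γ2S and EGFP cDNAs, recorded 2 days later. Whole-cell patch clamp in HEPES saline, pH 7.35. […] Response expressed relative to the GABA-alone current. Data from at least four cells.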
# [29] = molecular target: Gamma-aminobutyric acid receptor subunit alpha-3 (Rattus norvegicus, UniProt P18508+P20236+P63079); assay: Agonist activity at rat recombinant GABAA alpha-3-beta-3-gamma-2 receptor expressed in HEK293 cells assessed as normalization of GABA-induced current by whole cell patch-clamp technique; type: functional, cell-based
# In short: (§7)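 HEK293 cells transiently co-transfected (calcium phosphate) with rat αi, β3 and γ2S cDNAs plus EGFP marker; recorded 2 days later by whole-cell patch clamp in HEPES saline pH 7.35.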
# [30] = molecular target: Gamma-aminobutyric acid receptor subunit alpha-4 (Rattus norvegicus, UniProt P18508+P28471+P63079); assay: Agonist activity at rat recombinant GABAA alpha-4-beta-3-gamma-2 receptor expressed in HEK293 cells assessed as normalization of GABA-induced current by whole cell patch-clamp technique; type: functional, cell-based; in short: as §7
# [31] = molecular target: GABA A receptor alpha-5/beta-3/gamma-2 (Rattus norvegicus, UniProt P18508+P19969+P63079); assay: Agonist activity at rat recombinant GABAA alpha-5-beta-3-gamma-2 receptor expressed in HEK293 cells assessed as normalization of GABA-induced current by whole cell patch-clamp technique; type: functional, cell-based; in short: as §7
# [32] = molecular target: Gamma-aminobutyric acid receptor subunit alpha-6 (Rattus norvegicus, UniProt P18508+P30191+P63079); assay: Agonist activity at rat recombinant GABAA alpha-6-beta-3-gamma-2 receptor expressed in HEK293 cells assessed as normalization of GABA-induced current by whole cell patch-clamp technique; type: functional, cell-based
# In short: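 HEK293 cells transiently transfected by calcium phosphate with rat α6 (2 μg), β3 (0.4 μg) and γ2S (0.3 μg) cDNAs plus 1 μg EGFP vector per plate. Whole-cell patch clamp was done 2 days later on EGFP-positive cells in HEPES saline at pH 7.35. Compound was applied alone by fast perfusion at 1, 10, 100 and 1000 μM.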
# [33] = as §4; in short: as §3
# [34] = molecular target: Gamma-aminobutyric acid receptor subunit alpha-6 (Rattus norvegicus) (UniProt P30191); assay: Intrinsic activity at recombinant rat GABAA alpha-6-beta-3-gamma-2 receptor expressed in HEK293 cells assessed as induction of current at 1 mM by whole-cell patch-clamp technique relative to GABA; type: cell-based; in short: as §6
# [35] = molecular target: Gamma-aminobutyric acid receptor subunit alpha-4 (Rattus norvegicus) (UniProt P28471); assay: Intrinsic activity at recombinant rat GABAA alpha-4-beta-3-gamma-2 receptor expressed in HEK293 cells assessed as induction of current at 1 mM by whole-cell patch-clamp technique relative to GABA; type: cell-based; in short: as §6
# [36] = molecular target: GABA-A receptor; alpha-1/beta-2/gamma-2 (Rattus norvegicus) (UniProt P18508+P62813+P63138); assay: Intrinsic activity at recombinant rat GABAA alpha-1-beta-3-gamma-2 receptor expressed in HEK293 cells assessed as induction of current at 1 mM by whole-cell patch-clamp technique relative to GABA; type: cell-based; in short: as §6
# Chain of Gamma-aminobutyric acid receptor subunit alpha-6 (Rattus norvegicus) (P30191 whole entry): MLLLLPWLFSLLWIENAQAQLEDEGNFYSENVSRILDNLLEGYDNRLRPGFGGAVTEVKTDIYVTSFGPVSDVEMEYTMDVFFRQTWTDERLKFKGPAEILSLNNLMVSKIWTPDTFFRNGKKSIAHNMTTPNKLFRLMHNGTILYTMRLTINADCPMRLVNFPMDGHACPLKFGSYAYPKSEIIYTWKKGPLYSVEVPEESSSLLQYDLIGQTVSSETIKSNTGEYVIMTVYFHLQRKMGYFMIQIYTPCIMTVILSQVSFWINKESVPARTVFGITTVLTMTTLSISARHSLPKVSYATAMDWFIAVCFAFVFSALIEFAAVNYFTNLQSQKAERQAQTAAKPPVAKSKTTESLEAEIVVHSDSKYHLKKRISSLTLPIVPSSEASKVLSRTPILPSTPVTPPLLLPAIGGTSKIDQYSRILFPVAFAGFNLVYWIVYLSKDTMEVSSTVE
# Chain of Gamma-aminobutyric acid receptor subunit alpha-1 (Rattus norvegicus) (P62813 whole entry): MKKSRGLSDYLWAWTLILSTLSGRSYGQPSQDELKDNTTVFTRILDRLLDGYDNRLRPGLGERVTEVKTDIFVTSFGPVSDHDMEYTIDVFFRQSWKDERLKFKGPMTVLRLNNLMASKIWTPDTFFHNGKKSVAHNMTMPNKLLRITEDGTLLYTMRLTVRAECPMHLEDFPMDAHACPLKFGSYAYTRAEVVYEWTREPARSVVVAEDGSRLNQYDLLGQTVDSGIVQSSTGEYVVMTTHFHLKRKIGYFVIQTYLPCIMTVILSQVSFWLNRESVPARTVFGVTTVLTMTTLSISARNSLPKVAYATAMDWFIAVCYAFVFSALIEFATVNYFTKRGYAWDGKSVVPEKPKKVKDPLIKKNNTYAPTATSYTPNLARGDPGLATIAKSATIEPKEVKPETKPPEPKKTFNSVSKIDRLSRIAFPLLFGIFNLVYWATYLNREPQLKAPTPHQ
# Chain of Gamma-aminobutyric acid receptor subunit alpha-6 (Rattus norvegicus, UniProt P30191) (P30191 whole entry): as the sequence (P30191 whole entry) above
# T1 sequence (P62813 whole entry, one chain of several): as the sequence (P62813 whole entry) above
# Chain of Gamma-aminobutyric acid receptor subunit alpha-3 (Rattus norvegicus) (P20236 whole entry): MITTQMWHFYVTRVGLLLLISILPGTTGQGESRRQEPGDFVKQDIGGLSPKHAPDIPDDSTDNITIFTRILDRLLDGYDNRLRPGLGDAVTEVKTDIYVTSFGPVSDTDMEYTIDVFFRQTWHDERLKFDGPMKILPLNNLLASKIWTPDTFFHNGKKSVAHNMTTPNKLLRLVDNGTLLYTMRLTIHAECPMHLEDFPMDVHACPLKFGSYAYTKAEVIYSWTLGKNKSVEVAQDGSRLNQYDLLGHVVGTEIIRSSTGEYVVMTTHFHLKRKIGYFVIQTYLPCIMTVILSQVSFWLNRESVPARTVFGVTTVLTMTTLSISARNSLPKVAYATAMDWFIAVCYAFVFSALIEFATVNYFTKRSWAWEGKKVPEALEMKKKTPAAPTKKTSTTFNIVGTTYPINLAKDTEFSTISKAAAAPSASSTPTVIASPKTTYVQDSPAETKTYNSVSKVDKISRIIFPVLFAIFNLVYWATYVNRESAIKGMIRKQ
# Chain of Gamma-aminobutyric acid receptor subunit alpha-6 (Rattus norvegicus, UniProt P18508+P30191+P63079) (P30191 whole entry, the tested form may be a part, one chain of several): as the sequence (P30191 whole entry) above
# Chain of GABA A receptor alpha-5/beta-3/gamma-2 (P18508 whole entry): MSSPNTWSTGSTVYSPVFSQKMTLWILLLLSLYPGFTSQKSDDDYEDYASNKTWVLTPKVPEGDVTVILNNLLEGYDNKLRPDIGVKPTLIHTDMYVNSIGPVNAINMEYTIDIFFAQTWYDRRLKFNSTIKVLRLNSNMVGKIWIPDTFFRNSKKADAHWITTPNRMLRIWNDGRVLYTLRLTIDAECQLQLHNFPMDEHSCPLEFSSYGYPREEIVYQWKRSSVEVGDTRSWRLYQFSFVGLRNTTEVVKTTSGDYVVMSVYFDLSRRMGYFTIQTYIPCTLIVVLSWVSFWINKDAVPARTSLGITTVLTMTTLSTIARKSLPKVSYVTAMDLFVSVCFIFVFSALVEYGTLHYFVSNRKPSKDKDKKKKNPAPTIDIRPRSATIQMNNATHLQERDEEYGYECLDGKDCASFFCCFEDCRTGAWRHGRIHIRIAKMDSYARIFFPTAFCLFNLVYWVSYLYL
# Chain of GABA A receptor alpha-5/beta-3/gamma-2 (P19969 whole entry): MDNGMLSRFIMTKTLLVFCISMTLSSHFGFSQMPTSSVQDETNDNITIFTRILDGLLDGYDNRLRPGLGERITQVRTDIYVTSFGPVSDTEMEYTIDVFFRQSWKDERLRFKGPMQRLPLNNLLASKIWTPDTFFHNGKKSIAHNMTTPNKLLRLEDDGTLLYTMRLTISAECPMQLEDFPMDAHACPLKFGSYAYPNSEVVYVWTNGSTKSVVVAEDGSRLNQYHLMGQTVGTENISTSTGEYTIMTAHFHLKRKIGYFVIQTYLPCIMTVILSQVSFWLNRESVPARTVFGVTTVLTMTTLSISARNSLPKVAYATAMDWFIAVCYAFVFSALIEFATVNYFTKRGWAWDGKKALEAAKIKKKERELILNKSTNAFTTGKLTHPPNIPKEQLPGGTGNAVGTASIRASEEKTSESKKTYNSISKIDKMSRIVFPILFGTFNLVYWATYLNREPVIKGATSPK
# Chain of GABA A receptor alpha-5/beta-3/gamma-2 (P63079 whole entry): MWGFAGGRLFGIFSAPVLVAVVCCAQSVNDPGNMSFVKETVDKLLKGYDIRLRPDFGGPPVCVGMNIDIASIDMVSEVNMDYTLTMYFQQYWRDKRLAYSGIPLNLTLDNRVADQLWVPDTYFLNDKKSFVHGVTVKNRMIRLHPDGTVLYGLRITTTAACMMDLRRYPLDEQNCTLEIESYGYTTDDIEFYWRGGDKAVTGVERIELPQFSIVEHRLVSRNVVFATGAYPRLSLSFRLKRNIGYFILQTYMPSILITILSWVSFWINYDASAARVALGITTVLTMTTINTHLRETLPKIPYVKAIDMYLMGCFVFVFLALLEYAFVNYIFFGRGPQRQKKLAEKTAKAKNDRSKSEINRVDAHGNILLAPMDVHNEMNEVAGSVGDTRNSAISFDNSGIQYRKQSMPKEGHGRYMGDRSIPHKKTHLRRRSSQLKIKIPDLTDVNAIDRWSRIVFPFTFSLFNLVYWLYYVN
# Chain of Gamma-aminobutyric acid receptor subunit alpha-3 (P20236 whole entry, one chain of several): as the sequence (P20236 whole entry) above
# Chain of Gamma-aminobutyric acid receptor subunit alpha-4 (Rattus norvegicus) (P28471 whole entry): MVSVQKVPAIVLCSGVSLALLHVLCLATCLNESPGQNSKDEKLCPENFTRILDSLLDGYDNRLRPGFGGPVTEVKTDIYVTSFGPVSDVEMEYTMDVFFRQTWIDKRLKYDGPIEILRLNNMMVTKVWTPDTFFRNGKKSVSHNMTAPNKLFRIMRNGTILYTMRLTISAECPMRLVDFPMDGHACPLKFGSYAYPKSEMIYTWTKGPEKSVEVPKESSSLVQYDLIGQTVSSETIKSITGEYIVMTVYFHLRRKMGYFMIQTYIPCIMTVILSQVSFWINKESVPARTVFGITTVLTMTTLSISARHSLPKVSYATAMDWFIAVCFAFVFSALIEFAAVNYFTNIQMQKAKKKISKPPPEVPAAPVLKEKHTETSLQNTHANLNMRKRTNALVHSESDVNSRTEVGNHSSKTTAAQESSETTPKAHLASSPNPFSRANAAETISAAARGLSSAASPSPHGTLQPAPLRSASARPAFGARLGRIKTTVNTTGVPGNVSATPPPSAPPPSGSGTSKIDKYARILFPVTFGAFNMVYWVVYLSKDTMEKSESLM
# Chain of Gamma-aminobutyric acid receptor subunit alpha-4 (P28471 whole entry, one chain of several): as the sequence (P28471 whole entry) above
structure (smiles),measurement,setting,value
Cl.Sc1nnc(C2CCNCC2)o1,EC50,[1],9500 µM
same,EC50,[2],5500 µM
same,EC50,[3],10000 µM
same,Activity,[4],20%
same,Activity,[5],60%
same,Activity,[6],17%
same,IC50,[7],59 µM
same,IC50,[8],56 µM
same,IC50,[9],46 µM
same,Activity,[10],6.8%
same,Activity,[11],9%
same,Activity,[12],3%
same,Activity,[13],80%
same,Activity,[14],47%
same,Activity,[15],40%
same,Activity,[16],77%
same,Activity,[17],68%
same,inhibition,[18],91%
same,inhibition,[19],68%
same,inhibition,[20],94%
same,inhibition,[21],64%
same,logIC50,[22],1.67
same,logIC50,[23],1.82
same,IC50,[24],66 µM
same,Activity,[25],48%
same,Activity,[26],23%
same,Activity,[27],13%
same,Activity,[28],39%
NCc1nnc(O)o1,EC50,[29],2300 µM
same,EC50,[30],128 µM
same,EC50,[31],137 µM
same,EC50,[32],30 µM
same,inhibition,[18],102%
same,inhibition,[19],99%
same,inhibition,[20],104%
same,inhibition,[21],97%
same,IC50,[33],1.4 µM
same,logIC50,[22],0.139
same,logIC50,[23],0.048
same,IC50,[24],1.1 µM
same,Activity,[34],1.03
same,Activity,[25],0.95
same,Activity,[35],0.97
same,Activity,[36],0.93
same,Activity,[26],0.88
same,Activity,[27],0.59
